Reference: ChEMBL document CHEMBL1828498, “Identification and characterization of a novel integrin-linked kinase inhibitor” (J Med Chem, 2011)
Active and inactive are the calls of the source. The rule behind the calls is not given here.

Assays:
[1] = target: Glycogen synthase kinase-3 beta (Homo sapiens) (UniProt P49841); test: Inhibition of GSK3-beta at 5 uM assessed as remaining activity
Procedure, shortened: (§1)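 Panel of 20 recombinant kinases, profiled by a commercial vendor.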

[2] = system: SK-BR-3; test: Reduction in HER2 concentration in human SKBR3 cells expressing constitutively active ILK after 24 hrs by Western blot analysis; assay type: functional, cell-based
Procedure, shortened: (§2)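 PC-3 versus stable PC-3/CA-ILK, or SKBR3 versus transient SKBR3/CA-ILK (electroporation, used 48 h after), treated 24 h in 5% FBS medium; immunoblotting with ECL; representative of three experiments.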

[3] = target: Proto-oncogene tyrosine-protein kinase ROS (Homo sapiens) (UniProt P08922); test: Inhibition of Ros at 5 uM assessed as remaining activity
[4] = system: SK-BR-3; test: Reduction in YB-1 mRNA expression in human SKBR3 cells after 24 hrs by RT-PCR analysis; assay type: functional, cell-based
Procedure, shortened: (§3)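 PC-3, PC-3/CA-ILK, SKBR3 and SKBR3/CA-ILK cells treated 24 h in 5% FBS medium; total RNA from 1 × 10^6 cells by Trizol, 1 μg reverse-transcribed, then PCR with gene-specific primers and β-actin reference.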

[5] = system: PC-3; test: Induction of apoptosis in human PC3 cells assessed as late apoptotic cells at 4 uM by annexin V/PI staining (reference value: 9.8%); assay type: functional
[6] = target: Cyclin-dependent kinase 1/cyclin B1 (Homo sapiens) (UniProt P06493+P14635); test: Inhibition of CDK1/cyclin B at 5 uM assessed as remaining activity; assay type: protein-complex assay; procedure, shortened: as §1
[7] = system: MCF7; test: Antiproliferative activity against human MCF7 cells assessed as suppression of cell viability by MTT assay; assay type: functional, cell-based
Procedure, shortened: (§4)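 Cancer lines seeded 5000/well and nonmalignant PrEC/MEC 8000/well in 10% FBS, 24 h before treatment. Compound exposure 24 h in 5% FBS medium, 0.1% final DMSO. MTT (0.25 mg/mL) for 1 h at 37°C, dye solubilized in DMSO, absorbance read at 570 nm. Mean ± SD, n = 6.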

[8] = target: Ribosomal protein S6 kinase beta-1 (Homo sapiens) (UniProt P23443); test: Inhibition of p70S6K in human PC3 cells assessed as decrease in phosphorylated S6 by Western blot analysis; assay type: cell-based; conditions: PC-3
Procedure, shortened: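 PC-3 cells (parental, or stable GFP-CA-ILK clones selected with G418 250 μg/mL and GFP sorting) exposed 24 h in 5% FBS medium; SDS lysis, immunoblot at 1:1000 primary, ECL; representative of three experiments.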

[9] = target: Cyclin-dependent kinase 5/CDK5 activator 1 (Homo sapiens) (UniProt Q00535+Q15078); test: Inhibition of CDK5/p25 at 5 uM assessed as remaining activity; assay type: protein-complex assay; procedure, shortened: as §1
[10] = target: Inhibitor of nuclear factor kappa-B kinase subunit beta (Homo sapiens) (UniProt O14920); test: Inhibition of IKK-beta at 5 uM assessed as remaining activity; procedure, shortened: as §1
[11] = system: HMEC; test: Antiproliferative activity against human HMEC cells at 1 to 5 uM by MTT assay; assay type: cell-based; procedure, shortened: as §4
[12] = system: PC-3; test: Reduction in EGFR mRNA expression in human PC3 cells expressing constitutively active ILK after 24 hrs by RT-PCR analysis; assay type: functional, cell-based; procedure, shortened: as §3
[13] = system: SK-BR-3; test: Reduction in EGFR concentration in human SKBR3 cells after 24 hrs by Western blot analysis; assay type: functional, cell-based; procedure, shortened: as §2
[14] = system: PC-3; test: Induction of change in cell cycle distribution in human PC3 cells up to 2 uM after 48 hrs by flow cytometry; assay type: functional, cell-based
Procedure, shortened: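 Treated PC-3 cells harvested, fixed in 100% ethanol, stained 30 min at 37°C in the dark with 80 μg/mL PI, 100 μg/mL RNase, 0.1% Triton X-100. Phase distribution by flow cytometry. Mean ± SD, n = 3. Methods give 48 h exposure; the figure legend gives 24 h in 5% FBS.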

[15] = system: Mus musculus; test: Decrease in phosphorylation of HER2 in human PC3 cells xenografted nude mouse tumor lysate at 25 mg/kg, po administered for 35 days by Western blot analysis; assay type: functional, organism-based; set-up: dose 25 mg/kg; conditions: Neoplasm, PC-3
Procedure, shortened: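 Male NCr athymic nude mice, 5–7 weeks, with s.c. PC-3 xenografts (0.5 × 10^6 cells in 50% Matrigel), dosed by oral gavage once daily for 35 days. Vehicle 0.5% methylcellulose, 0.1% Tween 80 in water, 10 μL/g. Tumors snap-frozen at sacrifice; three tumors per group immunoblotted.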

[16] = system: PC-3; test: Cytotoxicity against human PC3 cells expressing Atg5 siRNA assessed as cell viability by MTT assay; assay type: functional, cell-based
Procedure, shortened: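 PC-3 cells electroporated with Atg5 siRNA (or control siRNA) and used 48 h after transfection. Treated 24 h in 5% FBS medium, 0.1% DMSO. Viability by MTT, 1 h at 37°C, absorbance 570 nm. Mean ± SD, n = 6.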

[17] = system: PC-3; test: Reduction in EGFR mRNA expression in human PC3 cells after 24 hrs by RT-PCR analysis; assay type: functional, cell-based; procedure, shortened: as §3
[18] = system: PC-3; test: Antiproliferative activity against human PC3 cells expressing constitutively active ILK assessed as cell viability by MTT assay; assay type: functional, cell-based
Procedure, shortened: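 Stable PC-3 clones expressing GFP-CA-ILK (or GFP), made by electroporation, G418 250 μg/mL for one week and GFP sorting. Treated 24 h in 5% FBS medium. Viability by MTT, 0.25 mg/mL, 1 h at 37°C, A570. n = 6, mean ± SD.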

[19] = target: Rapamycin-insensitive companion of mTOR (Homo sapiens) (UniProt Q6R327); test: Inhibition of mTORC2 in human PC3 cells assessed as PKCalpha phosphorylation by Western blot analysis; assay type: cell-based; conditions: PC-3
Procedure, shortened: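 Cells exposed 24 h in 5% FBS medium, final DMSO 0.1%; lysed in 1% SDS/10 mM EDTA/50 mM Tris pH 8.1, equal protein on SDS-PAGE, nitrocellulose, primary antibody 1:1000 at 4°C for 2 h, HRP secondary 1:5000, ECL detection; blots representative of three independent experiments.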

[20] = target: Serine/threonine-protein kinase mTOR (Homo sapiens) (UniProt P42345); test: Inhibition of mTOR at 5 uM assessed as remaining activity
[21] = system: Mus musculus; test: Toxicity in nude mouse assessed as weight loss at 50 mg/kg, po administered for 35 days; assay type: organism-based; set-up: dose 50 mg/kg, route oral; conditions: in vivo, 840 h
Procedure, shortened: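 Male NCr nude mice bearing s.c. PC-3 tumors, dosed once daily by oral gavage in 0.5% methylcellulose/0.1% Tween 80 vehicle, 10 μL/g, for 35 days; body weight recorded weekly.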

[22] = target: Tyrosine-protein kinase ZAP-70 (Homo sapiens) (UniProt P43403); test: Inhibition of ZAP70 at 5 uM assessed as remaining activity
[23] = system: SK-BR-3; test: Reduction in YB-1 concentration in human SKBR3 cells expressing constitutively active ILK after 24 hrs by Western blot analysis; assay type: functional, cell-based; procedure, shortened: as §2
[24] = system: PC-3; test: Induction of apoptosis in human PC3 cells assessed as late apoptotic cells at 3 uM by annexin V/PI staining (reference value: 9.8%); assay type: functional

Chain of Proto-oncogene tyrosine-protein kinase ROS (Homo sapiens) (P08922 whole entry): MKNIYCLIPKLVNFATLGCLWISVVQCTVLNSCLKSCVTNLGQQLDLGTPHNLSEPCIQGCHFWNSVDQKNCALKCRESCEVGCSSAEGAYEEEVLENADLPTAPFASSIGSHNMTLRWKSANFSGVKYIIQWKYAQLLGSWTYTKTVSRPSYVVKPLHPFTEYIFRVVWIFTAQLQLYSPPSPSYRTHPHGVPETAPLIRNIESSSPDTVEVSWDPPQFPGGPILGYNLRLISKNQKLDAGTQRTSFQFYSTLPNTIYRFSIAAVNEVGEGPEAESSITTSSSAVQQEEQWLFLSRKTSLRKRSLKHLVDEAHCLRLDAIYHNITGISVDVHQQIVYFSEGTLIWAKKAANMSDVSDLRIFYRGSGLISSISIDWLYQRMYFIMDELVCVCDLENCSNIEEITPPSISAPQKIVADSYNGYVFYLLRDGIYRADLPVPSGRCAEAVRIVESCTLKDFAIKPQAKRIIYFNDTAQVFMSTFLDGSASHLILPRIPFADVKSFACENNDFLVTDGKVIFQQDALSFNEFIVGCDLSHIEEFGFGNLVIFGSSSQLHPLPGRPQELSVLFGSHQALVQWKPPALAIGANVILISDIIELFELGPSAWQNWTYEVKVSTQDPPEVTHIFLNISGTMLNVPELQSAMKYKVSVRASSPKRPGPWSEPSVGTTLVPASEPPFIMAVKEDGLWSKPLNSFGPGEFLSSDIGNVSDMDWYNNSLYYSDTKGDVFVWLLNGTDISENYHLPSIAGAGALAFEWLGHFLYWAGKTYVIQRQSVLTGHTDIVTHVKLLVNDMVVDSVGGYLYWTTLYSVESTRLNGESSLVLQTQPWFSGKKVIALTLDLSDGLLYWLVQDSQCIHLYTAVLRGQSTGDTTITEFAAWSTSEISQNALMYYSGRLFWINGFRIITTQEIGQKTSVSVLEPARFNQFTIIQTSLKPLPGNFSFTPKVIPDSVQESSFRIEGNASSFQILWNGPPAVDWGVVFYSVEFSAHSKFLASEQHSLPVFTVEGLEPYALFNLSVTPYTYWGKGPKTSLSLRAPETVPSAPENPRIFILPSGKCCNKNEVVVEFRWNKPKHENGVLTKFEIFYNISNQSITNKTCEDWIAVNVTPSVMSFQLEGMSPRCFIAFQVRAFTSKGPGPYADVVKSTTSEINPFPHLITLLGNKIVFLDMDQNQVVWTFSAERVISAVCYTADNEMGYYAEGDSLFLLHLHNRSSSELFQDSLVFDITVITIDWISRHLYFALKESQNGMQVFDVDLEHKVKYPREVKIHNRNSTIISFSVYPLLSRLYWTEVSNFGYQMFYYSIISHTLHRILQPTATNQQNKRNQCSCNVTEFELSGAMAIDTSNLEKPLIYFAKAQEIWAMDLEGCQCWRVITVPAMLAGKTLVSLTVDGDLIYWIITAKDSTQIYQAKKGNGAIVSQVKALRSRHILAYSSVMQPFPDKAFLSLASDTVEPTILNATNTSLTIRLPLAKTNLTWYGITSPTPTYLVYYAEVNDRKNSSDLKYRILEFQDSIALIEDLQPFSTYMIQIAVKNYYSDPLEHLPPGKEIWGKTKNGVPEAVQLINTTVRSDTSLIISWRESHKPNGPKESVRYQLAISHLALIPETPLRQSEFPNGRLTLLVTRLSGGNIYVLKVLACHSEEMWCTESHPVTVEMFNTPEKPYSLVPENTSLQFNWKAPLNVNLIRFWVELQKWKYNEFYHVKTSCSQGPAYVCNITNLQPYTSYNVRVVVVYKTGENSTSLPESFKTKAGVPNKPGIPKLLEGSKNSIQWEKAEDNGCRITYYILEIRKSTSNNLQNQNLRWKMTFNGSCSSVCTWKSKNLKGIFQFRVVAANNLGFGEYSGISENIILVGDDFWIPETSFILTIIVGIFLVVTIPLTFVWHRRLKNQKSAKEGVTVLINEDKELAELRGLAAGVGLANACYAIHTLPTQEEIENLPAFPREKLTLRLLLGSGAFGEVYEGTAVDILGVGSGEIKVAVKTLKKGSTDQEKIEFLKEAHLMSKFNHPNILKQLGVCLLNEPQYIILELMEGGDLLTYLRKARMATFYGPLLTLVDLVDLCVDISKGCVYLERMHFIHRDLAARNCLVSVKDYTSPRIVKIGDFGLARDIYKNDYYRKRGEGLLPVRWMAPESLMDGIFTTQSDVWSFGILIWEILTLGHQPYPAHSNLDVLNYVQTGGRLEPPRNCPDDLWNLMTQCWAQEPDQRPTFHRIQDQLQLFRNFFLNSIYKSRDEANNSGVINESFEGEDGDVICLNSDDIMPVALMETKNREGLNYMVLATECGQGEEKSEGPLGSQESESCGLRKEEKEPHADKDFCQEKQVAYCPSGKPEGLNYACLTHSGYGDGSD
Chain of Rapamycin-insensitive companion of mTOR (Homo sapiens) (Q6R327 whole entry): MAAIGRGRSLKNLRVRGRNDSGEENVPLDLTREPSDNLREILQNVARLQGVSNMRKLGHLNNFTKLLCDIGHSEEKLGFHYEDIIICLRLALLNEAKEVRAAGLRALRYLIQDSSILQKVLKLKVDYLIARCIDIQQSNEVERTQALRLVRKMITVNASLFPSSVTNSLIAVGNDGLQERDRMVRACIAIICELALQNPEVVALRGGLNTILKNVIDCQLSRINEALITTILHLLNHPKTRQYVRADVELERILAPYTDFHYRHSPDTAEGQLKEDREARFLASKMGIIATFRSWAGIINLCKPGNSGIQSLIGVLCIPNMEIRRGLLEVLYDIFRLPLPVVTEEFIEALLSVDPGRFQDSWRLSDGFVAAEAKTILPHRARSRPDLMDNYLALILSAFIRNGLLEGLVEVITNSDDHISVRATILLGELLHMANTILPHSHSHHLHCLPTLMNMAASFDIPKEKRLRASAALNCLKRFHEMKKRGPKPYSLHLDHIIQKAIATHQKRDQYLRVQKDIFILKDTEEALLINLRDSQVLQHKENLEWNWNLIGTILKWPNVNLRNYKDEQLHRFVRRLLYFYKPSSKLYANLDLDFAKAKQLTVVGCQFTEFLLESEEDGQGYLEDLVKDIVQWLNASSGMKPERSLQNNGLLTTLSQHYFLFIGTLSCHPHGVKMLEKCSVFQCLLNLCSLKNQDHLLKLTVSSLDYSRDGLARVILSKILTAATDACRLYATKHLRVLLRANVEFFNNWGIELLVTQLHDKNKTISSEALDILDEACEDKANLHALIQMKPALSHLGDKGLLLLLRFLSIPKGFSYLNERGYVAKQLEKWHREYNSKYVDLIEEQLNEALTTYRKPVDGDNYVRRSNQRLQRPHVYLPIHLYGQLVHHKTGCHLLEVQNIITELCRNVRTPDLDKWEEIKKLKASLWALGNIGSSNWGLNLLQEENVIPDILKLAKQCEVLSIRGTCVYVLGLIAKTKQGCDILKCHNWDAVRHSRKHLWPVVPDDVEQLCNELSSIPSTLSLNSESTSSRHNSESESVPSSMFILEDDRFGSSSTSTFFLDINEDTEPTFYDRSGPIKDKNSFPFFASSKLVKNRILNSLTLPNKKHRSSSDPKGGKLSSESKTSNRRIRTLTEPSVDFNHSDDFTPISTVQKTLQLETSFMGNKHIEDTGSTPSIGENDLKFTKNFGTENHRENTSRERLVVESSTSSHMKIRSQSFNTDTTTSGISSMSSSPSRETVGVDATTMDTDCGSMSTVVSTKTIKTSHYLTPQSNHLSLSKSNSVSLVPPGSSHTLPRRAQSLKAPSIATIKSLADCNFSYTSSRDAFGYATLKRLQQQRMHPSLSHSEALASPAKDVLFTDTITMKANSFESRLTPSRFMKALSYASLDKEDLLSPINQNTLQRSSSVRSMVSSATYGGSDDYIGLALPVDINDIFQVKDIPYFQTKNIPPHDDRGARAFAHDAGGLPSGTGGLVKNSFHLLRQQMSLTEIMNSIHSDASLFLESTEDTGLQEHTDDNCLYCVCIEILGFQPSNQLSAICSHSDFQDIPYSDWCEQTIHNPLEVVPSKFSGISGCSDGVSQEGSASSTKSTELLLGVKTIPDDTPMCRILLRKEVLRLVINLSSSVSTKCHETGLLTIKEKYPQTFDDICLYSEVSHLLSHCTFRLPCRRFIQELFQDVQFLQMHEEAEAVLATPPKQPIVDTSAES
Chain of Cyclin-dependent kinase 5/CDK5 activator 1 (Homo sapiens) (Q00535 whole entry): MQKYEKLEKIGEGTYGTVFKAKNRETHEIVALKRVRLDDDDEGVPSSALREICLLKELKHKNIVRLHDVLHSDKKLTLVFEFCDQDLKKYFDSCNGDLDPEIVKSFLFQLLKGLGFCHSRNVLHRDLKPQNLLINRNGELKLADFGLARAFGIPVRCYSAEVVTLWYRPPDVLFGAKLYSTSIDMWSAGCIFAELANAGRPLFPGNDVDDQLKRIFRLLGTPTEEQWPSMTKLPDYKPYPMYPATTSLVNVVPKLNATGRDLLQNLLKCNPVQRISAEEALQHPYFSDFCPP
Chain of Cyclin-dependent kinase 5/CDK5 activator 1 (Homo sapiens) (Q15078 99-307 partner limits assumed): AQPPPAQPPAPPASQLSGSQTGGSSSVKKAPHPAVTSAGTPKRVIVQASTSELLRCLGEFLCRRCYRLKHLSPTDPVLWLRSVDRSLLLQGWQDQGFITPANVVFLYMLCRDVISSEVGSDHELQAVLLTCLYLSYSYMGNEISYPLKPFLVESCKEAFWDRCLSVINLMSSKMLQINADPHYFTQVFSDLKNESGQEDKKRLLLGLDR
Chain of Ribosomal protein S6 kinase beta-1 (Homo sapiens) (P23443 whole entry, looked up): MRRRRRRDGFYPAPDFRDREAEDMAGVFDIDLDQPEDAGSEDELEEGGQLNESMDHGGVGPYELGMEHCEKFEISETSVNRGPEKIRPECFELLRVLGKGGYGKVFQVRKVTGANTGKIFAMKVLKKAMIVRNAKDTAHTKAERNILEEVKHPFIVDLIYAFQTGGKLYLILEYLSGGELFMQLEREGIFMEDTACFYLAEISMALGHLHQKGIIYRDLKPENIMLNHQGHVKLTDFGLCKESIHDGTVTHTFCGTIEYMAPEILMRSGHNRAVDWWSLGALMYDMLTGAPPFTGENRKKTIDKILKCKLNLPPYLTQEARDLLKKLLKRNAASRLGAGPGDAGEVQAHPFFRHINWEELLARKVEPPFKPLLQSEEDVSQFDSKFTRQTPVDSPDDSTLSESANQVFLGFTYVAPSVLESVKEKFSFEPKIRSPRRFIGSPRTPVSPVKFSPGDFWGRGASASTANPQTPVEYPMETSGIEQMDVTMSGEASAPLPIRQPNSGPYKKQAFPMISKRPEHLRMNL

- Activity [1]: 142%
- Activity [3]: 103%
- Activity [6]: 73%
- IC50 [7]: 2500 nM
- inhibition [8]: Active
- Activity [9]: 98%
- Activity [10]: 102%
- inhibition [19]: inactive
- Activity [20]: 122%
- Activity [22]: 104%
Compound: CNC(=O)CCc1cc(-c2ccc(-c3ccc(C(F)(F)F)cc3)cc2)n(-c2ccc(N3CCNCC3)cc2)n1
- Activity [2]: inactive
- Activity [4]: Dose-dependent effect
- Activity [5]: 19.1%
- inhibition (INH) [11]: Not Active
- Activity [12]: inactive
- Activity [13]: Dose-dependent effect
- Activity [14]: inactive
- Activity [15]: Active
- Activity [16]: inactive
- Activity [17]: Dose-dependent effect
- inhibition [18]: inactive
- Activity [21]: Non-toxic
- Activity [23]: inactive
- Activity [24]: 14.9%
